Compound activity as filed in PubChem BioAssay.
CAL PDZ FP-1 – CAL PDZ peptide-binding inhibitors, primary screen, biochemical, fluorescence polarization, Cer-tagged CAL PDZ, HTS | Golgi-associated PDZ and coiled-coil motif-containing protein (Homo sapiens), Q9HD26 | purified CAL PDZ, TMR-peptide fluorescence polarization, 1 h | inhibition, % at 20 µM | 330,000 tested, 0.02% active | AID 504414, 2011;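 active = highest replicate inhibition of at least 40%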;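 note: plate controls were DMSO neutral control wells for no effect and unlabeled competitor peptide control wells for full effect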
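Material – purified CerCALP PDZ construct · Detection – FP readout, S and P plane fluorescence · Measure – percent inhibition from loss of millipolarization · Controls – unlabelled peptide for full inhibition, DMSO wells as neutral · Probe or stimulus – TMR-labelled reporter peptide T*-PRC34 bound in PDZ groove · Times – 1 h at RT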
S100A4 inh HTS – inhibitors of S100A4-myosin IIA peptide binding, primary screen, biochemical, fluorescence polarization, TAMRA-MyoIIA peptide | Protein S100-A4 (Homo sapiens), P26447 | inhibition, % at 10.7 µM | 360,000 tested, 0.14% active;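 active = mean inhibition of at least 70% across replicates, with every replicate also reaching that level; inconclusive = mean inhibition reaches 70% but some replicates fall short; inactive = mean inhibition below 70%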
Target sequence (P26447 whole entry, looked up): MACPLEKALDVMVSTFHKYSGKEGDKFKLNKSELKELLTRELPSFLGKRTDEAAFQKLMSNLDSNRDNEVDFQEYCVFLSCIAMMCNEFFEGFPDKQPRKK
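Test system: S100A4 monomer protein; Medium: HEPES pH 7.2 with CaCl2, KCl, NaCl, DTT, Triton; Probe or stimulus: TAMRA-labelled myosin IIA heavy-chain peptide probe, 5 nM; Doses: one dose per compound; Times: polarization read 5 min after assay mix addition, stable 5–60 min; Benchmarks: neutral control DMSO, positive control TFP.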
ERAP1 HTS inh – human ERAP1 aminopeptidase inhibitors, primary screen, biochemical, single point, plate reader | AID 652197, 2013 | recombinant ERAP1, Leu-AMC fluorescence, 60 min | 340,000 tested, 0.15% active | inhibition, % at 10.7 µM;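 active = mean replicate inhibition of at least 30%, or all replicates individually reaching that 30% level; inactive = mean below 30% and not every replicate reaching it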;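 note: 0% = neutral control wells and 100% = L-leucinethiol positive control wells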
CAL PDZ FP-2 – untagged CAL PDZ binding inhibitors, primary screen, biochemical, fluorescence polarization, HTS; Golgi-associated PDZ and coiled-coil motif-containing protein (Homo sapiens), Q9HD26; purified CAL PDZ, TMR-peptide fluorescence polarization, 1 h; inhibition, % at 24.9 µM; 300,000 tested, 0.92% active; AID 602252, 2012;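 active = mean inhibition of at least 30% with at least half of replicates also reaching 30%; inconclusive = no clear call, values can overlap the other calls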;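 note: 0% = DMSO neutral control and 100% = excess unlabeled competitor peptide PRC23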
SIRT5 inh – SIRT5 desuccinylase inhibitors, primary screen, biochemical, fluorescence imaging, single point, set 5; NAD-dependent protein deacylase sirtuin-5, mitochondrial (Homo sapiens), Q9NXA8; Purified SirT5, succinyl-peptide AMC, trypsin-coupled fluorescence; inhibition, % at 15 µM; 330,000 tested, 1.1% active; AID 652115, 2013; in the data active = inhibition above about 15%; inconclusive = no clear call, values can overlap the other calls
Target sequence (Q9NXA8 whole entry, looked up): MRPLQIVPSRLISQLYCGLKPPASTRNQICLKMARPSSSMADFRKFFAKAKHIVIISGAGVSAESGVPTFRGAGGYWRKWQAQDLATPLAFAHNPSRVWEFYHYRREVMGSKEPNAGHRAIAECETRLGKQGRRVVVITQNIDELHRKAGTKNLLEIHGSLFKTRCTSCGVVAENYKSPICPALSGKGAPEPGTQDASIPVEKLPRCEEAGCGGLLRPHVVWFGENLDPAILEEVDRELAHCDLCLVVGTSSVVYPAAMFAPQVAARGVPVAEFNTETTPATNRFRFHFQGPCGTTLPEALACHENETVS
DENV2 CPE rescue – inhibitors of DENV2 cytopathic effect, primary screen, cell-based, plate reader, single concentration | DENV2-infected cells, cytopathic effect rescue | CPE inhibition, % at 9.99 µM | 350,000 tested, 1.7% active | AID 651640, 2012; in the data active = CPE inhibition above about 20%, passing the limit was not always enough; inconclusive = no clear call, values can overlap the other calls; tested in BHK-21 cells;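 note: 0% = median of neutral control wells and 100% = median of positive control wells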
* hit, by the source's call; ? = inconclusive; / = not tested or not shown. Compounds with a hit are over-represented: about 2.9% of the library has one in this group of screens.

SMILES	CAL PDZ FP-1	S100A4 inh HTS	ERAP1 HTS inh	CAL PDZ FP-2	SIRT5 inh	DENV2 CPE rescue
COc1ccc2c(c1)oc(=O)c1cc(OC)ccc12	-1.0	0.9	0.0	-4.6	-1.6	16.0
COc1ccc([C@H]2N[C@]3(CCCN(Cc4ccccc4)C3=O)[C@H]3C(=O)N(C)C(=O)[C@@H]23)cc1	/	-6.3	10.4	/	-4.2	5.1
CCCN1C[C@H](C)[C@H](OC)CN(C)C(=O)c2cc(NC(=O)CC(F)(F)F)ccc2OC[C@@H]1C	/	-4.4	-0.9	/	-2.4	1.5
CNC(=O)C[C@H]1CC[C@H]2[C@@H](COc3ccc(NC(=O)c4ccc(F)c(F)c4)cc3C(=O)N2C)O1	/	1.6	1.7	/	3.1	52.1*
O=C(NCC[C@@H]1CC[C@H](NC(=O)C2CCOCC2)[C@H](CO)O1)Nc1ccc(Cl)cc1	/	4.7	1.5	/	0.5	-10.0
C[C@@H]1CN([C@@H](C)CO)C(=O)c2cc(C#C[C@@H](C)O)cnc2O[C@@H]1CN(C)C(=O)Cc1ccccn1	/	-1.4	0.4	/	-0.9	11.5
COc1cccc(-c2ccc3c(c2)[C@H]2[C@H](CCN2C(=O)c2ccccc2F)[C@H](CO)N3C)c1	/	5.7	0.2	/	20.1*	-2.5
CN1[C@H](C(=O)NC2CCCC2)[C@@H](CO)[C@@H]2Cn3c(ccc(/C=C/c4ccccc4)c3=O)[C@@H]21	/	-15.5	1.5	/	-50.5	?
Cn1nnnc1SCC(=O)NCc1cccs1	-0.7	/	/	52.8*	/	/
CC(=O)c1cc(-c2ccc(F)cc2)n(CCC(=O)NC(C)(C)C)c1C	-2.9	-5.4	13.7	-0.2	20.0*	7.6
C[C@@H]1CCCCO[C@H](CN(C)S(=O)(=O)c2ccccc2)[C@@H](C)CN([C@H](C)CO)C(=O)c2cc(NC(=O)Nc3ccccc3)ccc2O1	/	-0.7	1.0	/	2.0	7.5
C[C@@H]1CN([C@@H](C)CO)C(=O)c2cccc(NC(=O)NC3CCCCC3)c2O[C@H]1CN(C)CC1CC1	/	-1.8	-9.7	/	-0.7	8.6
CC(C)c1cn(CC[C@@H]2CC[C@@H](NC(=O)C3CCC3)[C@H](CO)O2)nn1	/	3.4	6.1	/	-1.5	8.5
COc1ccc(C(C(=O)NCC2CCCO2)N(Cc2cccs2)C(=O)c2snc(C(N)=O)c2N)cc1OC (centres undefined)	-2.0	-7.6	4.3	-2.3	-1.0	1.3
O=C(c1cccc(C(F)(F)F)c1)C1CCCN(C(=O)CCn2cnnn2)C1 (centres undefined)	-4.7	-5.9	/	52.5*	-3.9	-1.5
Cc1noc(C)c1NC(=O)N(C)C[C@@H]1Oc2ncc(C#CCN(C)C)cc2C(=O)N([C@@H](C)CO)C[C@@H]1C	/	9.5	0.9	/	-16.5	24.6*
O=C(Cc1ncon1)Nc1ccc(F)c(F)c1F	0.0	-2.9	-0.4	78.1*	-4.2	-2.8
FC(F)(F)c1ccccc1CN1CCCc2nc(-c3ccccc3)ccc21	/	-13.8	0.5	/	/	-2.1
CC(C)(C)NC(=O)C(c1ccccc1)n1c(=O)c(-c2ccco2)nc2ccccc21 (centres undefined)	/	-6.0	/	/	-2.0	?
COC(=O)[C@H](CC(C)C)NC(=O)CC[C@H]1O[C@@H](n2cc(C)c(=O)[nH]c2=O)C[C@@H]1O	/	-3.2	-3.3	/	1.0	69.8*
CCS(=O)(=O)N1CCCCN2[C@H](C1)[C@H](c1ccc(C#Cc3ccccn3)cc1)[C@@H]2CO	/	12.2	0.3	/	2.0	52.5*
Cc1ccc(N2CC(C(=O)Nc3ccc(S(=O)(=O)Nc4nccs4)cc3)CC2=O)cc1C (centres undefined)	0.6	1.6	-1.2	-4.3	18.1*	3.4
O=C(C[n+]1cccc(Br)c1)c1ccccc1	2.5	0.9	1.3	-7.7	-1.4	3.5
CCOC(=O)c1ccc2[nH]c3c(c2c1)CCCC3C(=O)OCC (centres undefined)	0.5	/	/	-9.0	/	/
Cc1cccc(S(=O)(=O)N2CCCCN3[C@H](CO)[C@@H](c4ccc(C#CC(C)C)cc4)[C@@H]3C2)c1	/	-0.2	4.1	/	-3.8	-17.7
SMILES	CAL PDZ FP-1	S100A4 inh HTS	ERAP1 HTS inh	CAL PDZ FP-2	SIRT5 inh	DENV2 CPE rescue
Cc1noc(C)c1S(=O)(=O)Nc1ccc2c(c1)C(=O)N([C@H](C)CO)C[C@H](C)[C@H](CN(C)C(=O)Nc1ccccc1)OCCCC[C@@H](C)O2	/	1.1	1.2	/	4.9	89.0*
CN1c2ccc(-c3cccc(F)c3)cc2[C@@H]2[C@@H](CCN2C(=O)CC2CC2)[C@@H]1CO	/	36.9	1.0	/	-17.6	?
CN1c2ccc(-c3ccccc3F)cc2[C@@H]2[C@@H](CCN2S(=O)(=O)c2ccc(F)cc2)[C@@H]1CO	/	6.9	/	/	6.1	52.6*
O=C(CCN1CCCCC1)N[C@H]1CC[C@@H](CCNS(=O)(=O)c2ccc(Cl)cc2)O[C@H]1CO	/	82.4*	4.4	/	-1.7	18.6
CN(c1cccc(NC(=O)c2ccc(C(C)(C)C)cc2)c1)S(C)(=O)=O	-2.0	-8.1	0.9	/	-5.1	21.1*
COc1ccc(N(CC(=O)NCCSc2ccccc2)S(=O)(=O)c2ccccc2)c(OC)c1	1.8	-1.0	-4.8	1.2	0.9	88.5*
O=C(O)c1cccc(-n2cccc2/C=C2/NC(=O)N(c3ccc(Cl)cc3)C2=O)c1	/	-3.4	-2.2	-4.7	43.9*	-1.6
CCc1noc(C)c1C(=O)Nc1ncc(C)s1	-2.6	/	/	35.0*	/	/
CCC(=O)Nc1ccc2c(c1)C(=O)N(C)C[C@@H](OC)[C@H](C)CN(C(=O)CC1CC1)[C@@H](C)CO2	/	1.1	-1.3	/	1.9	-2.5
Cc1noc(C)c1S(=O)(=O)Nc1ccc2c(c1)C(=O)N([C@@H](C)CO)C[C@H](C)[C@H](CN(C)S(=O)(=O)c1c(C)noc1C)OCCCC[C@@H](C)O2	/	-8.3	1.8	/	6.9	6.6
CCC(=O)N1[C@@H]2c3ccc(C4=CCCCC4)c(=O)n3C[C@H]1[C@H](CO)[C@H]2C(=O)N[C@H](C)c1ccccc1	/	-10.6	0.0	/	-21.7	92.7*
COc1cccc(OCCCCN2CC(C)OC(C)C2)c1 (centres undefined)	-0.6	/	/	42.1*	/	/
CC(=O)N1CCCCN2[C@H](CO)[C@@H](c3ccc(C#Cc4ccccc4F)cc3)[C@@H]2C1	/	2.5	0.9	/	-1.6	11.9
CN(C)/C=C1\C=C2C(=O)c3ccccc3N2C1=O	1.2	75.5*	/	55.6*	5.2	-3.3
Cc1ccc(S(=O)(=O)Nc2ccc3c(c2)C(=O)N([C@@H](C)CO)C[C@H](C)[C@@H](CN(C)C(=O)CCCN(C)C)OCCCC[C@H](C)O3)cc1	/	-0.7	-1.4	/	-4.4	-0.8
Cc1ccccc1S(=O)(=O)N1CC[C@@H]2[C@H](CO)N(C)c3ccc(Br)cc3[C@@H]21	/	/	/	/	/	-10.3
